Compound activity as filed in PubChem.
CAL PDZ FP-1: CAL PDZ (human) peptide binding inhibition | 300,000 compounds, 0.92% hits | purified CAL PDZ, TMR-peptide fluorescence polarization, 1 h | inhibition, % at 24.9 µM | AID 602252 | Q9HD26;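 active = mean inhibition of at least 30% with at least half of replicates also reaching 30%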;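 also: 0% = DMSO neutral control and 100% = excess unlabeled competitor peptide PRC23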
PDI inh: inhibitors of human protein disulfide isomerase. P07237. 350,000 compounds, 0.052% hits. PDI insulin aggregation turbidity, A650, 90 min. inhibition, % at 10 µM;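 active = mean inhibition across replicates of 30% or more, whatever share of single replicates reach that level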
RAD54 inh: inhibitors of human RAD54 branch migration; RAD54 Holliday junction branch migration, FAM/BHQ fluorescence; inhibition, % at 10.4 µM; Q92698; 360,000 compounds, 0.14% hits;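 active = mean normalized replicate activity at least 40 and at least half of replicates scoring 40 or more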;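 also: 0% = median of neutral control wells and 100% = median of positive control wells; inhibitors cause a drop in the FAM fluorescence signal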
Target sequence (Q92698 whole entry, looked up): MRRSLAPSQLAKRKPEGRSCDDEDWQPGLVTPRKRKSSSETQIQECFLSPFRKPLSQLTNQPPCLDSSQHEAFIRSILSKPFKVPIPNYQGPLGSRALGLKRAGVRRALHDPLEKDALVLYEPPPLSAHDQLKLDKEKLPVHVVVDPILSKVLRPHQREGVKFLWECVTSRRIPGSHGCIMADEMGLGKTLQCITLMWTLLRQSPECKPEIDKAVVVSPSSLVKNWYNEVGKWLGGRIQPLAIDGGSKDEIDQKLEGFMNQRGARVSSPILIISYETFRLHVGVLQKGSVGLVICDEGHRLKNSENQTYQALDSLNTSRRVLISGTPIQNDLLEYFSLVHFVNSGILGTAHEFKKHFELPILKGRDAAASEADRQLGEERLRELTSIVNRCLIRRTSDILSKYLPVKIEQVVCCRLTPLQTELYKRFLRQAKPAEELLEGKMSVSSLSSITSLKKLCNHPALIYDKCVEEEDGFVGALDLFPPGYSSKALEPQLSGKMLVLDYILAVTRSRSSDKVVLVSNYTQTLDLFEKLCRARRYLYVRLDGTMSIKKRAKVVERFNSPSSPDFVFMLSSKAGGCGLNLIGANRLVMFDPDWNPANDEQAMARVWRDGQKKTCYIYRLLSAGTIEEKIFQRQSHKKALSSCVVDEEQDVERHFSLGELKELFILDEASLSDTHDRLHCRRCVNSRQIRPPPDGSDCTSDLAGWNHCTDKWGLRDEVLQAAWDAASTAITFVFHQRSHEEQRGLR
RAD52 anneal inh: RAD52 (human) annealing inhibition | P43351 | recombinant RAD52 DNA annealing, FRET fluorescence | inhibition, % at 18.7 µM | 360,000 compounds, 0.46% hits | AID 651710;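 active = every replicate showing at least 50% inhibition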
CAL PDZ FP-2: blocks peptide binding to human CAL PDZ domain. Q9HD26. purified CAL PDZ, TMR-peptide fluorescence polarization, 1 h. 330,000 compounds, 0.02% hits. AID 504414. inhibition, % at 20 µM;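 active = highest replicate inhibition of at least 40%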;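 also: plate controls were DMSO neutral control wells for no effect and unlabeled competitor peptide control wells for full effect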
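Material – purified CerCALP PDZ construct · Detection – FP readout, S and P plane fluorescence · Measure – percent inhibition from loss of millipolarization · Controls – unlabelled peptide for full inhibition, DMSO wells as neutral · Probe or stimulus – TMR-labelled reporter peptide T*-PRC34 bound in PDZ groove · Times – 1 h at RT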
ERp5 inh: ERp5 (human) disulfide isomerase inhibition; inhibition, % at 9.99 µM; ERp5 insulin aggregation, absorbance 650 nm, 90 min; AID 651711; 350,000 compounds, 0.05% hits; Q15084;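 active = mean replicate inhibition above about 25%, with every replicate also reaching it, limit read from the data, passing the limit was not always enough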
Numbers without * were called inactive; . = not tested or not shown; ! = not active in a repeat. Rows were chosen to be rich in hits. Some 1% of all compounds tested hit in one or more screens of this group.

SMILES	CAL PDZ FP-1	PDI inh	RAD54 inh	RAD52 anneal inh	CAL PDZ FP-2	ERp5 inh
COC(=O)c1sccc1NC(=O)c1cccc(Cl)c1	83.2*	-8.2	.	5.6	-3.3	4.4
C[C@@H]1CN([C@H](C)CO)S(=O)(=O)c2ccc(-c3cncnc3)cc2O[C@@H]1CN(C)C(=O)Cc1ccccc1	.	.	8.4	10.1	.	-0.3
CN(CC(=O)Nc1cc(Cl)ccc1C#N)C1CCS(=O)(=O)C1 (centres undefined)	84.6*	5.7	-11.6	-23.6	-0.7	9.0
Cc1cccc(Oc2ccc(NS(=O)(=O)c3ccc(C)c(C(=O)O)c3)cc2)c1	-1.2	5.7	-6.1	-15.3	0.4	26.1*
CCN(CC)CCNC(=O)c1ccc2c(c1NCCO)C(=O)c1ccccc1C2=O	.	7.3	121.8*	87.1*	.	0.7
Cc1ccc(-c2csc3nc(C)n(N)c(=O)c23)cc1	-4.6	16.1	-10.4	-3.6	-4.3	1.2
Cc1ccc(-c2nnn(CC(=O)N(Cc3ccc(F)cc3)C(C(=O)NC3CCCC3)c3ccncc3)n2)o1 (centres undefined)	6.0	-5.2	-3.2	.	-2.1	.
CC(=O)c1c(C)[nH]c(C(=O)OCC(=O)c2ccc3c(c2)NC(=O)CO3)c1C	81.2*	-9.9	-6.4	-24.9	-0.6	-1.7
CCN(CC)C(=O)Oc1ccc(Cl)c2cccnc12	-3.2	17.1	-12.0	0.3	-1.8	4.5
O=C(NC(=S)Nn1cnnc1)c1ccccc1Br	52.9*	8.3	.	-3.8	-0.1	-0.1
Cc1ccc(-c2nc(N)n(C(=O)c3cccs3)n2)cc1	83.4*	6.4	2.3	.	10.1	.
O=C(CCC(=O)Nc1ccc(F)cc1)N/N=C/c1ccc(O)cc1O	-4.1	14.2	-6.7	-18.6	-2.1	-2.4
Cn1nnnc1SCc1cccc2ccccc12	34.2*	5.0	.	-19.3	.	3.0
COc1ccc(NC(=O)N2CCCCN3[C@H](CO)[C@@H](c4ccc(-c5ccccc5F)cc4)[C@@H]3C2)cc1	.	.	6.9	55.7*	.	-0.2
OC(CNc1ccnc2cc(Cl)ccc12)CNC1CCCCC1 (centres undefined)	-3.2	0.1	.	45.0	-3.6	3.8
CCC(CC)C(=O)NCCc1ccc(OC)c(OC)c1	60.3*	13.4	1.9	.	-0.3	.
CC(=O)N1CC2(C1)[C@H](c1ccc(-c3cccc(C#N)c3)cc1)[C@H](CO)N2CCC(F)(F)F	.	.	.	-31.3	.	0.4
COc1ccc(C(=O)NCC(=O)OCc2ccc(Cl)cc2Cl)cc1OC	.	-2.3	-7.5	-10.3	0.1	1.8
Cc1cccc(NC(=O)C2CCCN(C(=O)Nc3ccc(F)cc3)C2)c1 (centres undefined)	43.9*	20.9	-1.0	-6.4	-1.2	-2.9
COc1ccc(C#Cc2ccc([C@@H]3[C@H]4CN(C(C)=O)CC(=O)N4[C@H]3CO)cc2)cc1	.	.	.	-12.9	.	-7.8
CCOc1ccc(CCN2C(=S)N([C@@H](CC(C)C)CN3CCCC3CN3C(=S)NC[C@@H]3Cc3ccc(O)cc3)C[C@@H]2Cc2ccccc2)cc1 (some centres undefined)	-1.5	3.7	-5.9	-31.6	0.5	3.2
CCN(c1ccccc1)S(=O)(=O)c1cc(CN2C(=O)c3cccnc3C2=O)ccc1OC	-8.0	-0.5	5.5	-5.8	-1.3	-2.0
Cc1cc2c3c(c1)C1(C(=O)N3C(C)(C)CC2C)C(C#N)=C(N)Oc2n[nH]c(C)c21 (centres undefined)	-3.8	38.4*	.	.	-1.4	.
CN(C)CCCN(C(=O)c1ccc(S(=O)(=O)N(C)Cc2ccccc2)cc1)c1nc2cc3c(cc2s1)OCO3	41.7*	0.5	3.2	-4.7	-1.4	-19.2
COc1ccc(NC(=O)Nc2cccc3c2O[C@H](CN(C)S(=O)(=O)c2ccc(F)cc2)[C@H](C)CN([C@@H](C)CO)C3=O)cc1	.	.	3.3	.	.	.
SMILES	CAL PDZ FP-1	PDI inh	RAD54 inh	RAD52 anneal inh	CAL PDZ FP-2	ERp5 inh
[N-]=[N+]=Nc1ccccc1C[C@@]1(C(=O)NCCN2CCOCC2)N=C(c2ccc(OCCCO)cc2)O[C@@H]1c1ccccc1N=[N+]=[N-]	.	.	5.8	29.3	.	1.6
CCCNC(=O)C[C@@H]1C[C@@H]2c3cc(NS(C)(=O)=O)ccc3O[C@@H]2[C@H](CO)O1	.	.	3.5	3.8	.	32.3*
C[C@H]1CN([C@@H](C)CO)C(=O)c2cc(NS(=O)(=O)c3ccc(F)cc3)ccc2O[C@@H]1CN(C)C(=O)NC1CCCCC1	.	.	-0.2	-1.3	.	-0.4
Cc1ccccc1S(=O)(=O)N1CC[C@@H]2[C@@H](CO)Nc3ccc(-c4ccccc4F)cc3[C@@H]21	.	.	-6.9	-1.7	.	2.3
CSCCC(NC(=O)COc1cccc2ccccc12)C(=O)O (centres undefined)	69.8*	2.2	.	-7.6	-0.2	1.8
CCCn1c(=N)c(C(=O)NC2CCCC2)cc2c(=O)n3cccc(C)c3nc21	-2.9	14.9	8.8	.	-1.3	.
COc1cccc(CN2CC(C(=O)NCCCc3ccc(C)cc3)CCC2=O)c1 (centres undefined)	100.0*	-8.2	3.0	-6.6	0.4	-3.6
COc1cccc(C(=O)Nc2ccc3nc4n(c(=O)c3c2)CCCC4)c1	63.1*	-3.1	-16.3	-15.9	-1.6	6.1
COc1ccc(OC)c(-c2c3cc(O)c(=O)cc-3oc3cc(O)c(O)cc23)c1	56.9*	26.5	.	.	87.0*	.
Cc1cc(Br)cc(Cl)c1OC(=O)c1cnccn1	-1.3	7.1	-11.3	-12.1	-4.4	0.3
O=C(CN1C(=O)c2ccccc2C1=O)NNC1=NS(=O)(=O)c2ccccc21	30.1*	-4.9	-0.3	4.1	-0.7	1.7
C/C=C/c1ccc2c(c1)O[C@@H](CN(C)C(=O)NC1CCCCC1)[C@@H](C)CN([C@H](C)CO)S2(=O)=O	.	.	-2.0	4.7	.	-1.9
CN(C)C(CNC(=O)c1cccc(S(=O)(=O)Nc2ccccc2Cl)c1)c1ccco1 (centres undefined)	32.4*	6.8	-4.6	-26.4	-0.4	9.6
CC12CCC(=O)N1C(C(=O)N1CCN(c3ccccc3)CC1)CS2 (centres undefined)	.	-4.2	-0.1	9.9	-0.5	-5.1
CCOC(=O)c1c(C)n(-c2ccc(C)cc2)c2ccc(O)c(CN(C)C)c12	-1.0	2.2	36.9	42.7	0.5	-0.5
CN1CCN(c2ccc(Cl)cc2NC(=O)C2COc3ccccc3O2)CC1 (centres undefined)	70.5*	3.5	14.1	.	-2.7	.
O=C(CC(c1ccccc1)c1ccccc1)Nc1ccncc1	81.2*	0.1	-3.2	-17.4	-2.8	1.0
CO[C@@H]1CN(C)C(=O)c2ccc(NC(=O)C3CCOCC3)cc2OC[C@@H](C)N(C(=O)C2CCOCC2)C[C@H]1C	.	.	-1.8	16.1	.	-4.4
C[C@@H]1CN([C@H](C)CO)C(=O)c2cccc(NC(=O)Nc3cccc4ccccc34)c2O[C@H]1CN(C)C(=O)Nc1ccc(C(F)(F)F)cc1	.	.	-0.4	3.1	.	61.9*
Cc1ccc(S(=O)(=O)N2CC[C@@H]3[C@H](CO)Nc4ccc(-c5ccccc5F)cc4[C@@H]32)cc1	.	.	7.4	3.8	.	1.9
